{"source": "paper PMC12808237", "about": "(Nature Communications, 2025)", "key": {"[1]": {"system": "MITF-dependent target genes", "conditions": "cited from earlier work"}, "melanoma cell lines": {"system": "melanoma cell lines", "conditions": "cited from earlier work"}, "MITF(217-296) [2]": {"target": "T1, MITF(217-296) (Homo sapiens, UniProt O75030)", "T1 sequence (O75030 217-296 isoform O75030-9)": "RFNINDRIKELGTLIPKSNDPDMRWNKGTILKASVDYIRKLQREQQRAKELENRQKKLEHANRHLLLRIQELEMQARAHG", "test": "Protein-observed NMR titration", "type": "binding"}, "MITF(180-296) [3]": {"target": "T2, MITF(180-296) (Homo sapiens, UniProt O75030)", "T2 sequence (O75030 287-403)": "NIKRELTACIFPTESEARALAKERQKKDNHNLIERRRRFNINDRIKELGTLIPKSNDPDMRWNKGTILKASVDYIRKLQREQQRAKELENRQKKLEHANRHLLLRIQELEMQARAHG", "test": "Surface plasmon resonance", "type": "binding", "conditions": "25 °C", "in_short": "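MITF(180-296), biotinylated via C-terminal Avi-tag, was captured on a streptavidin chip at 6 µg mL-1 to ~3000 RU. Run at 25 °C in 25 mM Tris-HCl pH 7.5, 150 mM NaCl, 0.05% Tween 20, 3 mM EDTA, 0.5 mM TCEP, 10 mM L-arginine, 3% DMSO. Test compound was injected as a 2- or 3-fold series at 60 µL min-1 (60 s association, 150 s dissociation). Double-referenced data were fitted globally to a 1:1 model for kon, koff and KD.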"}, "MITF(180-296) [4]": {"target": "T3, MITF(180-296) (Homo sapiens, UniProt O75030)", "T3 sequence (O75030 300-403 limits assumed)": "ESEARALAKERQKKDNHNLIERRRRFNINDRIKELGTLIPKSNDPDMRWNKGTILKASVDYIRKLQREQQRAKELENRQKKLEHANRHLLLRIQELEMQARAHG", "test": "Isothermal titration calorimetry", "type": "binding", "conditions": "25 °C, n = 2, mean ± SD", "in_short": "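Run at 25 °C in high-feedback mode. Buffer: 25 mM Tris-HCl pH 7.5, 150 mM NaCl, 10 mM L-arginine, 3 mM EDTA, 0.5 mM TCEP. Cell held 12 µM purified dimeric wild-type avi-tagged MITF(180-296), dialysed twice at 4 °C, with 2% DMSO. Syringe held 182–220 µM test compound diluted from DMSO. Duplicates were fitted with automatic baseline/integration; reported as mean ± SD.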"}, "MITF(180-296) [5]": {"target": "T3, MITF(180-296)", "test": "Nano differential scanning fluorimetry", "type": "binding", "conditions": "nanoDSF, compound at 50 μM", "in_short": "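Wild-type MITF(180-296) was spun 16,000 × g, 10 min, 4 °C, then used at 0.3 mg mL-1 final in 50 mM HEPES pH 8, 300 mM NaCl, 5% glycerol, 1 mM TCEP. Test compound 50 μM final, 3% DMSO; DMSO for apo. Shaken 30 min at RT and re-spun. Heated 20–95 °C at 0.5 °C min-1; 280 nm excitation, 330/350 nm emission. Duplicates.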"}, "MITF(180-296) A264C": {"system": "MITF(180-296) A264C", "test": "ITC with MITF variant A264C", "type": "binding, human", "conditions": "25 °C"}, "MITF(180-296) R263A": {"system": "MITF(180-296) R263A", "test": "ITC with MITF variant R263A", "type": "binding, human", "conditions": "25 °C"}, "MITF(180-296) Q261A": {"system": "MITF(180-296) Q261A", "test": "ITC with MITF variant Q261A", "type": "binding, human", "conditions": "25 °C"}, "MITF(217-296) [6]": {"target": "T1, MITF(217-296)", "test": "19F NMR reporter assay", "type": "binding"}, "MYC/MAX": {"target": "MYC/MAX (Homo sapiens, UniProt P01106+P61244)", "sequence (P01106 368-449)": "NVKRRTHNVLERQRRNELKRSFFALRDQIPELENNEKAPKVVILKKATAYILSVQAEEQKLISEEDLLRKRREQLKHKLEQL", "sequence (P61244 22-102)": "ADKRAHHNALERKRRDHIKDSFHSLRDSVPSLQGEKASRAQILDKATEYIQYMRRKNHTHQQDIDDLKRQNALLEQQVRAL", "test": "NMR chemical shift perturbation", "type": "binding"}, "[7]": {"conditions": "KD (MITF NMR KD), protein-observed NMR titration"}, "[8]": {"conditions": "SPR KD,eq, equilibrium affinity"}}, "data": [{"smiles": "NS(=O)(=O)c1ccc(NC2=CC(=O)c3ccccc3C2=O)cc1", "note": "[ML329]", "values": [{"measurement": "effect on MITF-dependent target genes", "setting": "[1]", "value": "induce downregulation of a subset of MITF-dependent target genes"}, {"measurement": "effect on survival of melanoma cell lines", "setting": "melanoma cell lines", "value": "negatively impact survival of melanoma cell lines"}]}, {"smiles": "O=C(O)c1[nH]c2ccc(Cl)cc2c1-c1ccc(F)cc1", "note": "[compound 5]", "values": [{"measurement": "Kd", "setting": "MITF(217-296) [2]; [7]", "value": 104, "unit": "µM"}]}, {"smiles": "O=C(O)c1cc2ccc(C#CC3(O)CCCCC3)cc2n1-c1cccc(Cl)c1", "note": "[compound 8]", "values": [{"measurement": "Kd", "setting": "MITF(180-296) [3]; [8]", "value": 1.9, "unit": "µM"}, {"measurement": "Kd", "setting": "MITF(180-296) [3]; kinetic affinity constant (KD,kin), SPR, from kon and koff", "value": 1.8, "unit": "µM"}, {"measurement": "Kd", "setting": "MITF(180-296) [4]; ITC KD", "value": "0.47 ± 0.17", "unit": "µM"}, {"measurement": "-TΔS", "setting": "MITF(180-296) [4]; ITC", "value": "2.96 ± 2.08", "unit": "kcal/mol"}, {"measurement": "ΔG", "setting": "MITF(180-296) [4]; ITC", "value": "-8.63 ± 0.21", "unit": "kcal/mol"}, {"measurement": "ΔH", "setting": "MITF(180-296) [4]; ITC", "value": "-11.8 ± 1.55", "unit": "kcal/mol"}, {"measurement": "thermal stabilization of MITF", "setting": "MITF(180-296) [5]", "value": 3.4, "unit": "°C"}, {"measurement": "binding to MITF variant by ITC", "setting": "MITF(180-296) A264C", "value": "significant disruption of binding interactions"}, {"measurement": "binding to MITF variant by ITC", "setting": "MITF(180-296) R263A", "value": "significant disruption of binding interactions"}, {"measurement": "binding to MITF variant by ITC", "setting": "MITF(180-296) Q261A", "value": "significant disruption of binding interactions"}]}, {"smiles": "O=C(O)c1cc2cc(F)ccc2n1-c1ccc(F)cc1", "note": "[compound 1]", "values": [{"measurement": "Kd", "setting": "MITF(217-296) [2]; KD, protein-observed NMR titrations", "value": 1000, "unit": "µM"}]}, {"smiles": "O=C(O)c1cc2ccc(C#CC3(O)CCCCC3)cc2n1-c1ccccc1", "note": "[compound 6]", "values": [{"measurement": "Ki", "setting": "MITF(217-296) [6]", "value": 2.6, "unit": "µM"}, {"measurement": "improved binding affinity compared to compound 3", "setting": "MITF(217-296) [6]; Ki of 6 versus KD of 3", "value": "> 100", "unit": "fold"}, {"measurement": "Kd", "setting": "MITF(180-296) [3]; [8]", "value": 8, "unit": "µM"}, {"measurement": "ITC KD", "setting": "MITF(180-296) [4]", "value": "low-μM range"}, {"measurement": "Kd", "setting": "MYC/MAX", "value": "> 200", "unit": "µM"}]}, {"smiles": "O=C(O)c1[nH]c2ccc(Cl)cc2c1-c1ccccc1", "note": "[compound 3]", "values": [{"measurement": "Kd", "setting": "MITF(217-296) [2]; [7]", "value": 327, "unit": "µM"}, {"measurement": "ligand efficiency", "setting": "MITF(217-296) [6]; from NMR affinities", "value": 0.25}]}, {"smiles": "Cc1cc(C#CC2(O)CCCCC2)cc2c1cc(C(=O)O)n2-c1ccccc1", "note": "[compound 7]", "values": [{"measurement": "Kd", "setting": "MITF(180-296) [3]; [8]", "value": 4, "unit": "µM"}, {"measurement": "ITC KD", "setting": "MITF(180-296) [4]", "value": "low-μM range"}, {"measurement": "Kd", "setting": "MYC/MAX", "value": "> 200", "unit": "µM"}]}]}
